Experimental findings from ChEMBL document CHEMBL4350966 (J Med Chem, 2019) are described below.

pEC50: −log10 of the molar value.

Data set [1] has as its target T1, fMet-Leu-Phe receptor (Homo sapiens, UniProt P21462).
T1 sequence (P21462 whole entry): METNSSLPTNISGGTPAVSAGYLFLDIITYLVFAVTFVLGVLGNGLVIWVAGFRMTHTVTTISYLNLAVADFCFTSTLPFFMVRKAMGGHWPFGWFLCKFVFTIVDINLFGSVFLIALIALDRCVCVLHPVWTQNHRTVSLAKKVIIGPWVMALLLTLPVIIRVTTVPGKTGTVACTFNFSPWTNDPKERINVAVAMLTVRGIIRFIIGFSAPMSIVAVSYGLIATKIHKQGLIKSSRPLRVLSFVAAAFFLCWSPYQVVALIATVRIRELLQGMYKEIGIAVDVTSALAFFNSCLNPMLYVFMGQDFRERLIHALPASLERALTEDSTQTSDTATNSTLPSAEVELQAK
The data set can be described thus: Biased agonist activity at human FPR1 expressed in FlpIn-CHO cells assessed as intracellular calcium mobilization by Fluo-4-AM dye based fluorescence assay. The data set is classed as functional, cell-based. To be noted: for EC50: read-out: pEC50 (converted). A digest of the protocol: (§1)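 Agonist transduction coefficients (Log(τ/KA)) for each signaling output estimated with an extension of the Black-Leff operational model. Values normalized to a reference ligand and to Ca2+ mobilization as reference pathway, giving ΔLog(τ/KA) and Log(bias factors). Data are mean ± SEM of 4 independent experiments, each performed in duplicate.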
On the technique in general: Calcium assays in cells follow changes in intracellular calcium, usually with a dye or a luminescent sensor.

Data set [2] deals with T1, fMet-Leu-Phe receptor. The data set is described as follows: Biased agonist activity at human FPR1 expressed in FlpIn-CHO cells assessed as stimulation of ERK1/2 phosphorylation measured after 7 mins by Alphascreen assay. In kind it is cell-based. The note with it: for EC50: read-out: pEC50 (converted). A digest of the protocol:
as §1

The nature of data set [3]: Kinetic solubility of the compound at pH 2. The note with it: buffer, read-out: Kinetic_solubility. In kind it is physicochemical. A digest of the protocol:
(§2)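 Kinetic solubility measured by nephelometry at pH 2.0 and pH 6.5; reported in μg/mL.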

The nature of data set [4]: Protein binding in human plasma by chromatographic method. In kind it is ADME, cell-free. To be noted: read-out: PPB (converted). A digest of the protocol: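 Human plasma protein binding estimated by a chromatographic method; reported as percent bound.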
Data set [5] deals with T2, N-formyl peptide receptor 2 (Homo sapiens, UniProt P25090).
T2 sequence (P25090 whole entry): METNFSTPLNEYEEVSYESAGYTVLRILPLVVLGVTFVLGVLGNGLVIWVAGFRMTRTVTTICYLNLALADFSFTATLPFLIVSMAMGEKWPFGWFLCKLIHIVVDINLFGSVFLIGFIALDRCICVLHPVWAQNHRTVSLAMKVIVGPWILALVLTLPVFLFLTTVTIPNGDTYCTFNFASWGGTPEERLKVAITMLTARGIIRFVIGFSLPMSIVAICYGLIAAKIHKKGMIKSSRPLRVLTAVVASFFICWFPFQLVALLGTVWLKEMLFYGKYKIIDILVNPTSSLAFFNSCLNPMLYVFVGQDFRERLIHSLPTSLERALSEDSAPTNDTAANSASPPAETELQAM
The data set is described as follows: Biased agonist activity at human FPR2 expressed in FlpIn-CHO cells assessed as stimulation of ERK1/2 phosphorylation measured after 7 mins by Alphascreen assay. The data set is classed as cell-based. An outline of the steps:
as §1

A short description of data set [6]: Kinetic solubility of the compound at pH 6.5. In kind it is physicochemical. To be noted: buffer, read-out: Kinetic_solubility. A digest of the protocol:
as §2

The target of data set [7] is T2, N-formyl peptide receptor 2. The data set is described as follows: Biased agonist activity at human FPR2 expressed in FlpIn-CHO cells assessed as intracellular calcium mobilization by Fluo-4-AM dye based fluorescence assay. In kind it is functional, cell-based. An outline of the steps: as §1
The nature of data set [8]: Lipophilicity, log P of the compound by chromatographic method. In kind it is physicochemical. An outline of the steps: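 Lipophilicity ([…]) measured chromatographically.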
The nature of data set [9]: Intrinsic clearance in human liver microsomes assessed per mg protein. The data set is classed as ADME, Microsome. An outline of the steps:
(§3)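 Intrinsic clearance measured in vitro in mouse and human liver microsomes; reported as μL/min/mg protein.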
On the technique in general: Liver microsomes are vesicles of endoplasmic reticulum, rich in cytochrome P450 enzymes.

Data set [10] in a line: Intrinsic clearance in mouse liver microsomes assessed per mg protein. In kind it is ADME, Microsome. To be noted: read-out: […]. An outline of the steps:
as §3

Data set [11] has as its target T3, fMet-Leu-Phe receptor (Homo sapiens) (UniProt P21462).
T3 sequence (whole entry): T1 sequence (P21462 whole entry)
The data set is described as follows: Bias factor, transduction co-efficient for biased agonist activity at human FPR1 expressed in FlpIn-CHO cells assessed as stimulation of ERK1/2 phosphorylation relative to 1-(4-chlorophenyl)-3-(5-isopropyl-1-methyl-3-oxo-2-phenyl-2,3-dihydro-1H-pyrazol-4-yl)urea to transduction co-efficient for …. The data set is classed as functional, cell-based.

For `CCCCC(C(=O)Nc1ccc(Br)cc1)n1nc(C)cc(Cc2cccc(OC)c2)c1=O` (stereo not drawn), the EC50 in [1] is 11.5 µM; in data set [2] it was 148 nM.
For `COc1cccc(OC)c1Cc1cc(C)nn(CC(=O)Nc2ccc(Cl)cc2)c1=O` the same measures were 2.82 µM and 2630 nM.
Turning to `COc1cccc(Cc2cc(C)nn(C(C)C(=O)Nc3cccc(F)c3)c2=O)c1` (stereo not drawn), the EC50 in [1] was above 100 µM.
Take `CCCCC(C(=O)Nc1ccc(Cl)cc1)n1nc(C(F)(F)F)cc(Cc2ccccc2OC)c1=O` (stereo not drawn): the results for the EC50 in [1] and in [2] were above 100 µM and above 100000 nM, respectively.
As for `COc1ccccc1Cc1cc(C)nn(CC(=O)Nc2ccccc2Cl)c1=O`, the EC50 in data set [1] was above 100 µM; in data set [2], above 100000 nM.
For `COc1ccccc1Cc1cc(C)nn(C(C(=O)Nc2ccc(Cl)cc2)C2CC2)c1=O` (stereo not drawn) the same measures were above 100 µM and above 100000 nM.
For `COc1cccc(Cc2cc(C)nn(CC(=O)Nc3c(F)cc(Cl)cc3F)c2=O)c1` the same measures were above 100 µM and above 100000 nM.
The matching figures for `CCCCC(C(=O)Nc1ccc(Cl)cc1)n1nc(C)cc(Cc2cccc(OC)c2)c1=O` (stereo not drawn): 5.25 µM and 126 nM.
On to `Cc1cc(Cc2ccc(F)cc2)c(=O)n(CC(=O)Nc2ccc(Br)cc2[N+](=O)[O-])n1`, for which the values for the EC50 in data set [1] and in data set [2] were above 100 µM and above 100000 nM, respectively.
Take `COc1ccccc1Cc1cc(C(F)(F)F)nn(CC(=O)Nc2ccc(Cl)cc2)c1=O`: the values for the EC50 in data set [1] and in data set [2] were above 100 µM and above 100000 nM, respectively.
The matching figures for `COc1ccccc1Cc1cc(C)nn(CC(=O)Nc2ccc(C#N)cc2)c1=O`: above 100 µM and above 100000 nM.
For `COc1ccccc1Cc1cc(C)nn(C(C)C(=O)Nc2ccc(Cl)cc2)c1=O` (stereo not drawn) the same measures were 17.4 µM and 1380 nM.
The matching figures for `COc1ccccc1Cc1cc(C)nn(CC(=O)Nc2c(F)cc(Cl)cc2F)c1=O`: above 100 µM and above 100000 nM.
Regarding `Cc1cc(Cc2ccc(F)cc2)c(=O)n(C(C)C(=O)Nc2ccc(Br)cc2)n1` (stereo not drawn), in data set [1], the EC50 is above 100 µM.
With `COc1cccc(Cc2cc(C)nn(C(C)C(=O)Nc3ccccc3Cl)c2=O)c1` (stereo not drawn), the EC50 in data set [1] was above 100 µM; in data set [2] it was above 100000 nM.
The matching figures for `COc1ccccc1Cc1cc(C)nn(CC(=O)Nc2ccc(OC(F)(F)F)cc2)c1=O`: above 100 µM and above 100000 nM.
Regarding `Cc1cc(Cc2ccccc2F)c(=O)n(C(C)C(=O)Nc2ccc(Br)cc2)n1` (stereo not drawn), the EC50 in data set [1] is above 100 µM.
Take `CCCCC(C(=O)Nc1ccc(Br)cc1)n1nc(C)cc(Cc2cccc(OC)c2OC)c1=O` (stereo not drawn): the EC50 in data set [1] is 0.00646 µM; in [2], 245 nM.
On to `COc1cccc(Cc2cc(C)nn(C(C)C(=O)Nc3ccc(Cl)cc3)c2=O)c1` (stereo not drawn), for which the solubility kinetic in [3] and in [6] was below 1.6 µg/mL in each case. Further, in data set [1], the EC50 was 6.17 to 25.1 µM. For the same compound, the fraction unbound in data set [4] is 0.026. In addition, the pEC50 (in general, the negative decadic logarithm of the EC50, by convention in mol/L) was 5.02 in [5] and below 4.00 in [7]. Also, the logP (usually a log measure of how a compound divides between an organic and an aqueous phase) in data set [8] amounted to 4. For the same compound, in data set [9], the microsomal CLint amounted to 273 µL/min/mg.
Take `COc1ccccc1Cc1cc(C)nn(CC(=O)Nc2cccc(C#N)c2)c1=O`: the EC50 is above 100 µM in [1] and above 100000 nM in data set [2].
For the compound `COc1ccc(OC)c(Cc2cc(C)nn(CC(=O)Nc3ccc(Cl)cc3)c2=O)c1`, the EC50 in data set [1] is 6.31 µM.
Take `COc1cccc(Cc2cc(C)nn(C(C)C(=O)Nc3ccccc3F)c2=O)c1` (stereo not drawn): the EC50 in data set [1] was above 100 µM; in [2], above 100000 nM.
As for `COc1cccc(Cc2cc(C)nn(CC(=O)Nc3ccc(Cl)cc3)c2=O)c1OC`, the EC50 in [1] is 0.224 µM; in [2], 170 nM.
On to `COc1ccccc1Cc1cc(C)nn(C(C)C(=O)Nc2ccc(Br)cc2)c1=O` (stereo not drawn), for which the EC50 in [1] was above 100 µM.
As for `COc1ccccc1Cc1cc(C)nn(CC(=O)Nc2ccc(Cl)cc2Cl)c1=O`, the EC50 in data set [1] is above 100 µM; in [2] it was above 100000 nM.
Regarding `COc1cccc(Cc2cc(C)nn(C(C)C(=O)Nc3ccc(F)cc3)c2=O)c1` (stereo not drawn), the EC50 in data set [1] is above 100 µM.
In the case of `CCC(C(=O)Nc1ccc(Cl)cc1)n1nc(C)cc(Cc2ccccc2OC)c1=O` (stereo not drawn), the EC50 in data set [1] was above 100 µM; in [2] it was 1860 nM.
With `CCCCC(C(=O)Nc1ccc(Cl)cc1)n1nc(C)cc(Cc2cccc(OC)c2OC)c1=O` (stereo not drawn), the EC50 is 0.055 µM in data set [1] and 93.3 nM in [2]. The negative-log EC50 (pEC50) is 7.21 in data set [5] and 7.28 in data set [7].
Take `COc1ccccc1Cc1cc(C)nn(C(C(=O)Nc2ccc(Cl)cc2)C(C)C)c1=O` (stereo not drawn): the EC50 is above 100 µM in data set [1] and 2820 nM in data set [2].
In the case of `CCCCC(C(=O)Nc1ccc(Cl)cc1)n1nc(C)cc(Cc2ccccc2OC)c1=O` (stereo not drawn), the solubility kinetic in data set [3] and in data set [6] was below 0.78 µg/mL throughout. Besides, the negative logarithm of the EC50 (pEC50) in [1] is 6.05; in data set [5], 7.15; in [2] (read-out: EC50), 7.08; in data set [7] it was 7.29. Further, the microsomal CLint in data set [10] stood at 233 µL/min/mg. Further, the fraction unbound in [4] is 0.016. In [11], the fold change (FC) was found to be 20. Further, the logP in data set [8] was determined as 5.2.
For `CCCC(C(=O)Nc1ccc(Cl)cc1)n1nc(C)cc(Cc2ccccc2OC)c1=O` (stereo not drawn), the EC50 in data set [1] is 9.77 µM; in [2], 6310 nM.
For `COc1ccccc1Cc1cc(C)nn(CC(=O)Nc2ccc(Cl)cc2F)c1=O` the same measures were above 100 µM and above 100000 nM.
Take `CCc1ccc(NC(=O)Cn2nc(C)cc(Cc3ccccc3OC)c2=O)cc1`: the EC50 in [1] was above 100 µM.
On the same count and under the same terms, next, `COc1ccc(NC(=O)Cn2nc(C)cc(Cc3ccccc3OC)c2=O)cc1`: above 100 µM.
As to `COc1ccccc1Cc1cc(C)nn(CC(=O)Nc2ccccc2C#N)c1=O`, the EC50 in [1] is above 100 µM; in [2] it was above 100000 nM.
Turning to `CCCCC(C(=O)Nc1ccc(Br)cc1)n1nc(C)cc(Cc2ccccc2OC)c1=O` (stereo not drawn), the EC50 in data set [1] is above 100 µM; in data set [2], 331 nM.
The matching figures for `COc1cccc(Cc2cc(C)nn(C(C)C(=O)Nc3cccc(Cl)c3)c2=O)c1` (stereo not drawn): above 100 µM and above 100000 nM.
Turning to `COc1cccc(Cc2cc(C)nn(CC(=O)Nc3ccc(Cl)cc3F)c2=O)c1`, the figures for the EC50 in data set [1] and in data set [2] were above 100 µM and 5620 nM, respectively.
`COc1cccc(Cc2cc(C)nn(C(C)C(=O)Nc3ccc(Cl)cc3)c2=O)c1OC` (stereo not drawn): the EC50 is 0.155 µM in data set [1] and 145 nM in data set [2].
Regarding `Cc1cc(Cc2cccc(F)c2)c(=O)n(C(C)C(=O)Nc2ccc(Br)cc2)n1` (stereo not drawn), in data set [1], the EC50 is above 100 µM.
As for `COc1ccc(Cc2cc(C)nn(C(C)C(=O)Nc3ccc(Br)cc3)c2=O)cc1` (stereo not drawn), the EC50 in [1] is above 100 µM.
Consider `COc1ccccc1Cc1cc(C)nn(CC(=O)Nc2cccc(Cl)c2)c1=O`, for which the results for the EC50 in [1] and in data set [2] were above 100 µM and above 100000 nM, respectively.
As to `COc1ccccc1Cc1cc(C)nn(CC(=O)Nc2ccc(Cl)cc2)c1=O`, the EC50 in [1] was above 100 µM.
Consider `Cc1cc(Cc2ccc(F)cc2)c(=O)n(CC(=O)Nc2c(F)cc(F)cc2[N+](=O)[O-])n1`, for which the EC50 was above 100 µM in data set [1] and above 100000 nM in data set [2].
